According to ChEMBL document CHEMBL4387787, “Cucurbalsaminones A-C, Rearranged Triterpenoids with a 5/6/3/6/5-Fused Pentacyclic Carbon Skeleton from Momordica balsamina, as Multidrug Resistance Reversers” (J Nat Prod, 2019):

Key:
[1] = Antiproliferative activity against mouse L5178Y cells transfected with ABCB1 by MTT assay; assay type: ADME, cell-based; settings: read-out: ID50 (the source's name)
Procedure, shortened: (§1)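 MTT assay on parental L5178 mouse T-lymphoma cells and a subline transfected with pHa MDR1/A retrovirus (human ABCB1) and selected with colchicine. Cells were exposed to increasing concentrations from 0.26 to 133 μM. Other handling followed earlier reports.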

[2] = target: T1, ATP-dependent translocase ABCB1 (Homo sapiens, UniProt P08183); assay: Modulation of ABCB1 (unknown origin) expressed in mouse L5178Y-MDR cells assessed as multidrug resistance reversing activity by measuring fluorescence activity ratio at 20 uM by rhodamine-123 accumulation based flow cytometry (reference value: 1.1 No unit); assay type: cell-based
T1 sequence (P08183 whole entry): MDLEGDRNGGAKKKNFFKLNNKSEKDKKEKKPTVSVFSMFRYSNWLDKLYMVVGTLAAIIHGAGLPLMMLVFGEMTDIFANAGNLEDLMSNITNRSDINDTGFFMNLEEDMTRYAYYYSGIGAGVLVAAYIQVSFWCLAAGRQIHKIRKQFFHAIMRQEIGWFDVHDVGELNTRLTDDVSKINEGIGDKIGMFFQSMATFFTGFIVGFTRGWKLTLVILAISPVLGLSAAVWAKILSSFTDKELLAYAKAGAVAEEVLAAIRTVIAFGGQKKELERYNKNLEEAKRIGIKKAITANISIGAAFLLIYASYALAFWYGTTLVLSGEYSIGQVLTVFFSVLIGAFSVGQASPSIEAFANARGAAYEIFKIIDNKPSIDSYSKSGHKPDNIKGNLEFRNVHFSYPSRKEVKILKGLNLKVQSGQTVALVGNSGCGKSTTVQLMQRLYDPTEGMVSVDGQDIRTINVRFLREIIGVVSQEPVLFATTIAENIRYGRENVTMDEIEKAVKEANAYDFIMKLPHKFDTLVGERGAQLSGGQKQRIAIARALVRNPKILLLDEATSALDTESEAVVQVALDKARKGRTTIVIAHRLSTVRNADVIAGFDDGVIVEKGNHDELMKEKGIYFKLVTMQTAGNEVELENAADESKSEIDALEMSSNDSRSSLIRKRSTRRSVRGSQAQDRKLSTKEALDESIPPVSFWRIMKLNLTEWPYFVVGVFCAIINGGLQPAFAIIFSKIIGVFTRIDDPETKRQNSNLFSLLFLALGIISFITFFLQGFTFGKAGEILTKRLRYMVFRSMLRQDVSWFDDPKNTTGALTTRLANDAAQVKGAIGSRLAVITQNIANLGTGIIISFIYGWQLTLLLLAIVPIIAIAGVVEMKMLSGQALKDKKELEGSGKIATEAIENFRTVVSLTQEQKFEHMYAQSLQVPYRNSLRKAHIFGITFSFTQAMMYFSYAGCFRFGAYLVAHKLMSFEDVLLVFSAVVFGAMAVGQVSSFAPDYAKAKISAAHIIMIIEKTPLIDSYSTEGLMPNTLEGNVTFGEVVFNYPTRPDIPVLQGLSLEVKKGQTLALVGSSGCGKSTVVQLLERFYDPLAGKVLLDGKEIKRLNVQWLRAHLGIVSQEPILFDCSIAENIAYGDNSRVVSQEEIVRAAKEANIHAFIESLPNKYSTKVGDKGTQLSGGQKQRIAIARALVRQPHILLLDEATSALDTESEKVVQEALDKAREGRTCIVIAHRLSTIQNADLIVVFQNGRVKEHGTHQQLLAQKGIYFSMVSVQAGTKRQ

[3] = target: T1, ATP-dependent translocase ABCB1; assay: Modulation of ABCB1 (unknown origin) expressed in mouse L5178Y-MDR cells assessed as multidrug resistance reversing activity by measuring fluorescence activity ratio at 0.2 uM by rhodamine-123 accumulation based flow cytometry (reference value: 1.1 No unit); assay type: cell-based
[4] = target: T1, ATP-dependent translocase ABCB1; assay: Modulation of ABCB1 (unknown origin) expressed in mouse L5178Y-MDR cells assessed as multidrug resistance reversing activity by measuring fluorescence activity ratio at 2 uM by rhodamine-123 accumulation based flow cytometry (reference value: 1.1 No unit); assay type: cell-based
[5] = Antiproliferative activity against mouse L5178Y cells by MTT assay; assay type: cell-based; settings: read-out: ID50 (the source's name); procedure, shortened: as §1

SMILES: CC(C)=CC(=O)C[C@@H](C)[C@H]1CC[C@@]2(C)[C@@H]3C(=O)[C@@H]4C(C)(C)[C@@]45C(=O)CC[C@H]5[C@]3(C)CC[C@]12C
- GI50 [1]: > 100 µM
- Ratio [2]: 105.5
- Ratio [3]: 5.9
- Ratio [4]: 76.7
- GI50 [5]: > 100 µM

SMILES: CC(=O)C[C@@H](C)[C@H]1CC[C@@]2(C)[C@@H]3C(=O)[C@@H]4C(C)(C)[C@@]45C(=O)CC[C@H]5[C@]3(C)CC[C@]12C
- GI50 [1]: 68.3 µM
- Ratio [2]: 87.5
- Ratio [3]: 1.4
- Ratio [4]: 14.2
- GI50 [5]: 72.2 µM

SMILES: C=C(C)/C=C/C[C@@H](C)[C@H]1CC[C@@]2(C)[C@@H]3C(=O)[C@@H]4C(C)(C)[C@@]45C(=O)CC[C@H]5[C@]3(C)CC[C@]12C
- GI50 [1]: 37.6 µM
- Ratio [2]: 117.7
- Ratio [3]: 3.1
- Ratio [4]: 62.2
- GI50 [5]: 20.7 µM
